Experimental data from different studies.
Compare with care: the assays were run in different laboratories.
Target: Phosphatidylinositol 4-phosphate 5-kinase type-1 alpha (PIP5K1A, Homo sapiens, UniProt Q99755)

Compound | observed | mode | technique | concentration | measurement | result
Nc1ncnc2occ(-c3ccc(NC(=O)Nc4cc(C(F)(F)F)ccc4F)cc3)c12 | enzyme activity | inhibitor |  | 20 µM | remaining activity | 60%
CN1CC(Oc2cnc(C#N)cc2-c2ccn3nc(NC(=O)C4CC4)cc3c2)C1 | enzyme activity | inhibitor |  | 1 µM | inhibition | 0%
CCOCCn1cc(C(=O)Nc2ccc(-n3nc(-c4cccnc4)cc3C(F)(F)F)cn2)ccc1=O | cell-free assay |  | competition with immobilised ligand | 1 µM | remaining binding | 100%
CS(=O)(=O)Nc1cccc(-c2csc(NC(=O)CSc3nc4nccnc4c(=O)n3CCc3ccccc3)n2)c1 | enzyme activity | inhibitor |  | 10 µM | inhibition | -1%
Cc1cnc(NC2CCOCC2)nc1-n1cnc(C(=O)NC(CN)c2cc(F)cc(Cl)c2)c1 (centres unmarked) | enzyme activity | inhibitor | radiometric | 1 µM | remaining activity | 100%
O=C(CSc1nc2nccnc2c(=O)n1CCc1ccccc1)Nc1nccs1 | enzyme activity | inhibitor |  | 10 µM | inhibition | -2%
Cc1ccc(NC(=O)c2ccc(C)c(C(F)(F)F)c2)cc1C#Cc1nn(C2CCC(O)CC2)c2ncnc(N)c12 (centres unmarked) | cell-free assay | inhibitor |  | 10 µM | remaining signal | 102%
COCCOc1nc(-c2ccc(Cl)nc2)nc2c1CN(C(=O)c1ncn3ccccc13)CC2 | cell-free assay |  | competition with immobilised ligand | 0.1 µM | remaining binding | 100%
Cc1ccc(C(=O)Nc2ccc(CN3CCN(C)CC3)c(C(F)(F)F)c2)cc1C#Cc1cnc2cccnn12 | enzyme activity | inhibitor |  | 23.5 nM | remaining activity | 79%
COc1cc(Cl)c(C(=O)N[C@@H](CN[C@H]2CC[C@@H](N)CC2)Cc2ccc(C#N)cc2)cc1-c1ccc(CN[C@H](C)c2ccc(C)cc2)o1 | enzyme activity | inhibitor |  | 1 µM | remaining activity | 106%
Cc1cc(NC(=O)c2cccc3cc(-c4cccc5[nH]nc(N)c45)ccc23)ccc1F | enzyme activity | inhibitor |  | 0.1 µM | activity vs control | 96%
